Laboratory results published in paper PMC7790123 (Psychopharmacology, 2020).

Legend:
[1] = Drug concentration in free plasma and CSF after dosing; format: in vivo, rat; settings: for Drug Concentration CSF: 15 mg/kg ip
Outline: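 After 1 h acclimation, rats received vehicle or test compound, suspended in 0.1% Tween80, 0.1% silicone antifoam and 1% methylcellulose in water, given ip at 5 mL/kg. At 1 or 4 h, rats were anaesthetised with isoflurane and sampled. Blood was spun at 2000 g, 4°C, 10 min for plasma. CSF and plasma were stored at −80°C, then compound levels were measured by LC-MS/MS.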

COMT = target: T1, COMT (Rattus norvegicus, UniProt P22734); assay: Frontal cortex microdialysis: DA, HVA and DOPAC in extracellular fluid; format: in vivo; settings: 20 min samples for 2 h after dosing, vs vehicle
T1 sequence (P22734 44-264 limits assumed): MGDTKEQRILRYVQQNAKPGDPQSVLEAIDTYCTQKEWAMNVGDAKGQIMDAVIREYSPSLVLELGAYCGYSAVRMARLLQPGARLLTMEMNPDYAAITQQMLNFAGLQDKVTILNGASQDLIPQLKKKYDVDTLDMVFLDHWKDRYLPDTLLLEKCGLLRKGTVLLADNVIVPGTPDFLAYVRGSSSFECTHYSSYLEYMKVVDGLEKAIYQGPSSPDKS

rats = assay: Attentional set-shifting task; format: in vivo, rat; settings: 15 mg/kg ip, male rats, dosed 1 h before testing, vs vehicle
Outline: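 Rats were handled 1 min at least three times in the week before testing. The test compound was suspended in 0.1% Tween80, 0.1% silicone antifoam and 1% methylcellulose in water and given ip at 5 mL/kg, 1 h before testing. Over four days: pre-habituation, habituation, training, then a single test of seven discriminations (SD, CD, CDR, ID, IDR, ED, EDR). The first four trials were unscored; criterion was six consecutive correct. Analysis: two-way repeated-measures ANOVA with Tukey post hoc.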

[2] = male, rat, plasma (free, unbound concentration), intraperitoneal, 15 mg/kg

Structure (SMILES): Cc1ccc(C(=O)c2cc(O)c(O)c([N+](=O)[O-])c2)cc1 [Tolcapone, tolcapone]
- Drug Concentration CSF ([1]; female rats, 4 h): BLQ
- Drug Concentration CSF ([1]; male rats, 1 h): BLQ
- Drug Concentration CSF ([1]; male rats, 4 h): BLQ
- concentration at 4 h ([1]; female, rat, plasma (free, unbound concentration), intraperitoneal, 15 mg/kg): 10 nM
- concentration at 1 h [1, 2]: 35 nM
- concentration at 4 h [1, 2]: 4 nM
- extracellular DOPAC concentration, frontal cortex (COMT): significantly increased DOPAC for the 40–120-min time points
- extracellular HVA concentration, frontal cortex (COMT): significantly decreased HVA for the 40–120-min time points
- ASST performance (trials to criterion), ED stage (rats): improved ED stage performance
